Experimental findings from ChEMBL document CHEMBL1127616, “Synthesis, structural characterization, and antitumor properties of a novel class of large-ring platinum(II) chelate complexes incorporating the cis-1,4-diaminocyclohexane ligand in a unique locked boat conformation” (J Med Chem, 1994) are described below.

Assay [1] deals with Mus musculus. The experiment in a line: Tested for in vivo weight change against murine P388Pt-resistant leukemia at the dose of 3.7 mg/kg per injection. It is filed as functional, organism-based. Summed up:
(§1)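 Leukemia life-span assays used CD2F1 (Balb/c × DBA/2F1) mice weighing 18–22 g. Cells were inoculated IP on day 0, and compounds in 0.9% saline were given IP, dosed by average cage weight. Weight change is the difference in mean group weight between the last and first treatment days.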

Assay [2] concerns P388. The experiment in a line: Tested for in vitro growth inhibition against murine leukemia cell P388S. In kind it is functional, cell-based. The following applies: Mus musculus.
Assay [3] deals with L1210. The experiment in a line: Tested for median life span against solid tumor L1210 leukemia at 1.5 mg/kg per injection in experiment 1. In kind it is functional, organism-based. The following applies: Mus musculus. The method in brief:
(§2)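 CD2F1 mice weighing 18–22 g were inoculated IP with leukemia cells on day 0. Compounds in 0.9% saline were given IP in three injections, dosed by average cage weight, over a dose range from toxic to ineffective. Median life span was recorded, with cause of death assessed at necropsy and 60-day survivors counted as cured.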

Assay [4] relates to L1210. The experiment in a line: Tested for in vitro growth inhibition against murine leukemia cell L1210S. In kind it is functional, cell-based. Particulars: Mus musculus.
For assay [5], the system named is L1210. The experiment in a line: Tested for in vitro growth inhibition against murine leukemia cell L1210DDP5. In kind it is functional, cell-based. Particulars: Mus musculus.
The subject of assay [6] is L1210. The experiment in a line: Tested for the ratio of number of survivors / total number after 60 days at the dose of 3.0 mg/kg per injection against murine leukemia L1210 experiment 1. It is filed as functional, organism-based. The following applies: Mus musculus. The method in brief:
(§3)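 CD2F1 (Balb/c × DBA/2F1) mice, 18–22 g, randomized and inoculated IP with counted leukemia cells on day 0, then re-randomized. Three IP treatments, dissolved in 0.9% saline and dosed on average cage weight, with dose in mg/kg per injection across a full toxic-to-ineffective range. Median life span and %T/C were recorded. Survivors at 60 days were counted as cured and excluded from %T/C.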

For assay [7], the system named is L1210. The experiment in a line: Tested for median life span against solid tumor L1210 Pt-resistant leukemia at 3.0 mg/kg per injection in experiment 1. In kind it is functional, organism-based. Particulars: Mus musculus. The method in brief:
as §2

The subject of assay [8] is L1210. The experiment in a line: Tested for the ratio of treated and control against solid tumor murine L1210 Pt-resistant leukemia 1.6 mg/kg per injection in experiment 2; T/C. It is filed as functional, organism-based. Particulars: Mus musculus. Summed up:
(§4)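 Murine leukemia life span assay in CD2F1 (Balb/c × DBA/2F1) mice, 18–22 g, randomized, with IP tumor cell inoculation on day 0. Depending on the model, the inoculum was 1 × 10^4 cells with IP dosing on days 3, 7 and 11, or 1 × 10^6 cells with IP dosing on days 1, 5 and 9. Drug was given in 0.9% saline, mg/kg per injection, by average cage weight. Read-outs were median day of death and %T/C. Mice alive 60 days after treatment counted as cured and were excluded.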

Assay [9] has as its system L1210. The experiment in a line: Tested for median life span against solid tumor L1210 leukemia at 1.6 mg/kg per injection in experiment 2. In kind it is functional, organism-based. The following applies: Mus musculus. Summed up:
as §2

In assay [10] the test system is Mus musculus. The experiment in a line: Tested for the ratio of number of survivors / total number after 60 days at the dose of 3.7 mg/kg per injection against murine P388 Pt-resistant leukemia. In kind it is functional, organism-based. Summed up: as §3
Assay [11] deals with Mus musculus. The experiment in a line: Tested for the ratio of number of survivors / total number after 60 days at the dose of 2.3 mg/kg per injection against murine leukemia P388 experiment 2. In kind it is functional, organism-based. Summed up: as §3
Assay [12] has as its system Mus musculus. The experiment in a line: Tested for the ratio of treated and control against solid tumor murine P388 Pt-resistant leukemia 3.7 mg/kg per injection; T/C. It is filed as functional, organism-based. Summed up: as §4
Assay [13] concerns L1210. The experiment in a line: Tested for median life span against solid tumor L1210 Pt-resistant leukemia at 1.5 mg/kg per injection in experiment 1. In kind it is functional, organism-based. The following applies: Mus musculus. Summed up: as §2
Assay [14] concerns L1210. The experiment in a line: Tested for the ratio of treated and control against solid tumor murine L1210 leukemia 1.6 mg/kg per injection in experiment 2; T/C. Particulars: Mus musculus. It is filed as functional, organism-based. The method in brief: as §4
Assay [15] deals with Mus musculus. The experiment in a line: Tested for median life span against solid tumor P388 leukemia at 3.7 mg/kg per injection in experiment 2. In kind it is functional, organism-based. The method in brief: as §4
In assay [16] the test system is P388. The experiment in a line: Tested for in vitro growth inhibition against murine leukemia cell P388Pt4. In kind it is functional, cell-based. The following applies: Mus musculus.
For assay [17], the system named is L1210. The experiment in a line: Tested for in vivo weight change against murine L1210 Pt-resistant leukemia at the dose of 1.6 mg/kg per injection in experiment 2. The following applies: Mus musculus. In kind it is functional, organism-based. The method in brief: as §1
In assay [18] the test system is Mus musculus. The experiment in a line: Tested for median life span against solid tumor P388 Pt-resistant leukemia at 2.3 mg/kg per injection. It is filed as functional, organism-based. Summed up:
as §3

The subject of assay [19] is L1210. The experiment in a line: Tested for in vivo weight change against murine L1210 leukemia at the dose of 1.5 mg/kg per injection in experiment 1. It is filed as functional, organism-based. The following applies: Mus musculus. Summed up: as §1
The subject of assay [20] is L1210. The experiment in a line: Tested for in vivo weight change against murine L1210 leukemia at the dose of 2.5 mg/kg per injection in experiment 2. It is filed as functional, organism-based. The following applies: Mus musculus. Summed up: as §1
The subject of assay [21] is L1210. The experiment in a line: Tested for in vitro growth inhibition against murine leukemia cell L1210PtR4. In kind it is functional, cell-based. Particulars: Mus musculus.
Assay [22] concerns L1210. The experiment in a line: Tested for in vitro growth inhibition against murine leukemia cell L1210DACH. In kind it is functional, cell-based. Particulars: Mus musculus.
For assay [23], the system named is Mus musculus. The experiment in a line: Tested for in vivo weight change against murine B16 melanoma at the dose of 4.0 mg/kg per injection. In kind it is functional, organism-based. Summed up:
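B6C3F1 (C57BL/6 × C3HF1) mice weighing 18–22 g received trocar tumor fragments SC on day 0. Compounds in 0.9% saline were given IP on a three-injection schedule, dosed by average cage weight. Weight change is the maximum treatment-related weight loss during the growth-delay assay.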

The test system of assay [24] is L1210. The experiment in a line: Tested for the ratio of treated and control against solid tumor murine L1210 Pt-resistant leukemia 5.0 mg/kg per injection in experiment 2; T/C. It is filed as functional, organism-based. Particulars: Mus musculus. Summed up: as §4
In assay [25] the test system is Mus musculus. The experiment in a line: Tested for median life span against solid tumor P388 leukemia at 10 mg/kg per injection. In kind it is functional, organism-based. The method in brief: as §4
The test system of assay [26] is Mus musculus. The experiment in a line: Tested for the ratio of number of survivors / total number after 60 days at the dose of 5.0 mg/kg per injection against murine leukemia P388. It is filed as functional, organism-based. The method in brief: as §3
Assay [27] deals with L1210. The experiment in a line: Tested for the ratio of treated and control against solid tumor murine L1210 Pt-resistant leukemia 10 mg/kg per injection in experiment 2; T/C. In kind it is functional, organism-based. The following applies: Mus musculus. The method in brief: as §4
Assay [28] has as its system Mus musculus. The experiment in a line: Tested for the ratio of number of survivors / total number after 60 days at the dose of 10 mg/kg per injection against murine P388 Pt-resistant leukemia. In kind it is functional, organism-based. The method in brief:
as §3

The subject of assay [29] is L1210. The experiment in a line: Tested for in vivo weight change against murine L1210 leukemia at the dose of 6.0 mg/kg per injection in experiment 1. It is filed as functional, organism-based. The following applies: Mus musculus. Summed up: as §1
The subject of assay [30] is L1210. The experiment in a line: Tested for in vivo weight change against murine L1210 leukemia at the dose of 5.0 mg/kg per injection in experiment 2. It is filed as functional, organism-based. Particulars: Mus musculus. Summed up:
as §1

Assay [31] concerns L1210. The experiment in a line: Tested for the ratio of number of survivors / total number after 60 days at the dose of 4.0 mg/kg per injection against murine L1210 Pt-resistant leukemia in experiment 1. In kind it is functional, organism-based. The following applies: Mus musculus. Summed up: as §3
For assay [32], the system named is L1210. The experiment in a line: Tested for the ratio of number of survivors / total number after 60 days at the dose of 5.0 mg/kg per injection against murine leukemia L1210 experiment 2. It is filed as functional, organism-based. Particulars: Mus musculus. The method in brief: as §3
The test system of assay [33] is L1210. The experiment in a line: Tested for median life span against solid tumor L1210 Pt-resistant leukemia at 5.0 mg/kg per injection in experiment 2. It is filed as functional, organism-based. Particulars: Mus musculus. The method in brief:
as §2

Assay [34] deals with L1210. The experiment in a line: Tested for median life span against solid tumor L1210 leukemia at 10 mg/kg per injection in experiment 2. In kind it is functional, organism-based. Particulars: Mus musculus. Summed up: as §2
Assay [35] deals with L1210. The experiment in a line: Tested for the ratio of treated and control against solid tumor murine L1210 Pt-resistant leukemia 4.0 mg/kg per injection in experiment 1; T/C. The following applies: Mus musculus. It is filed as functional, organism-based. Summed up:
as §4

Assay [36] relates to Mus musculus. The experiment in a line: Tested for median life span against solid tumor P388 leukemia at 5.0 mg/kg per injection. It is filed as functional, organism-based. The method in brief:
as §4

Assay [37] concerns L1210. The experiment in a line: Tested for in vivo weight change against murine L1210 leukemia at the dose of 10 mg/kg per injection in experiment 2. The following applies: Mus musculus. In kind it is functional, organism-based. Summed up: as §1
The test system of assay [38] is L1210. The experiment in a line: Tested for the ratio of number of survivors / total number after 60 days at the dose of 6.0 mg/kg per injection against murine leukemia L1210 experiment 1. In kind it is functional, organism-based. Particulars: Mus musculus. The method in brief:
as §3

Assay [39] has as its system Mus musculus. The experiment in a line: Tested for in vivo weight change against murine P388 Pt-resistant leukemia at the dose of 10 mg/kg per injection. In kind it is functional, organism-based. The method in brief:
as §1

The term T/C denotes the result in the treated group divided by that in the control group, in per cent.

As for [Pt(cis-1,4-dach)CL2], the Weight change is -5.2 g in the assay on Mus musculus [1]; 1.9 g with L1210 [17]; 0.6 g in the assay with L1210 [19]; -1.9 g in the assay with L1210 [20]; -2.6 g with Mus musculus [23]. Besides, the ID50 in the assay with P388 [2] amounted to 0.047 µg/mL; with L1210 [4], 0.248 µg/mL; in the assay with L1210 [5], 0.663 µg/mL; with P388 [16], 1.43 µg/mL; in the assay on L1210 [21], 1.21 µg/mL; with L1210 [22] it was 1.08 µg/mL. Moreover, the MLS in the assay with L1210 [3] was determined as 23 days; with L1210 [7], 17 days; in the assay with L1210 [9], 21.3 days; in the assay on L1210 [13], 15.7 days; with Mus musculus [15], 26 days. The 60-day survivors in the assay on L1210 [6] is 1; in the assay on Mus musculus [11], 0. The Ratio with L1210 [8] turned out to be 146%; in the assay on L1210 [14], 229%. For the same substance, the Survivors with Mus musculus [10] was determined as 0; with Mus musculus [18] it was 21 days. The T/C in the assay with Mus musculus [12] was 177%.

Turning to CISPLATIN, the ID50 is 0.128 µg/mL in the assay on P388 [2]; 0.375 µg/mL in the assay on L1210 [4]; 4.11 µg/mL in the assay on L1210 [5]; 10 µg/mL in the assay on P388 [16]; 7.84 µg/mL with L1210 [21]; 0.52 µg/mL with L1210 [22]. For the same substance, the results for the Ratio in the assay with L1210 [24], in the assay on L1210 [27] and in the assay with L1210 [35] were 107%, 120% and 109%, respectively. Besides, the MLS was 9.5 days in the assay on Mus musculus [25], 11 days in the assay on L1210 [33], 18.5 days in the assay on L1210 [34] and 29 days in the assay with Mus musculus [36]. For the same substance, the Survivors with Mus musculus [26] was determined as 0; in the assay with Mus musculus [28], 0; in the assay on L1210 [31], 0; in the assay with L1210 [32], 0; in the assay on L1210 [38] it was 1. Moreover, the Weight change in the assay with L1210 [29] was -1.9 g; in the assay on L1210 [30], 0.5 g; in the assay with L1210 [37], -3.3 g; with Mus musculus [39], -5.9 g.
